# CYP2C19 activ – human CYP2C19 activators, primary screen, biochemical, luminescence; Cytochrome P450 2C19 (Homo sapiens), P33261; recombinant CYP2C19, luciferin-H EGE luminescence; hits give high values; 0 = fully inhibited enzyme, 1 = untreated enzyme; activation factor at 5 µM; 96,000 tested, under 10 active; AID 1025, 2008;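 active = activation factor of at least 2 at 5 µM in the primary screen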;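 also: 0 = wells with 2.5 mM tranylcypromine and 1 = vehicle-only wells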
# CYP2C9 act – human CYP2C9 activators, primary screen, biochemical, luminescence; Cytochrome P450 2C9 (Homo sapiens), P11712; recombinant CYP2C9, luciferin-H conversion; hits give high values; factor 1 = untreated enzyme, 0 = blocked; activation factor at 5 µM; 1.4% of 96,000 active;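 active = activation factor of 2 or more for CYP2C9 at a 5 µM dose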;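 also: 0 = sulfaphenazole-blocked wells and 1 = vehicle-only wells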
# Rev-RRE block – HIV-1 Rev-RRE binding inhibitors, primary screen, biochemical, FRET, protein-RNA interaction. P05866. Rev peptide-RRE RNA binding. inhibition, % at 8 µM. 0.79% of 97,000 active;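 active = inhibition above the screen-wide mean plus 3 SD, cut at about 35% in these data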;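 also: 0% = median DMSO wells and 100% = median Neomycin B control wells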
#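 Probe or stimulus: fluorescein-Rev peptide as binding partner; assay system: Cy5-tagged RRE RNA duplex with fluorescein-tagged Rev peptide; timing: 5 min compound–RNA preincubation, then 15 min with peptide, 25 °C; medium: HEPES pH 7.5 buffer with KCl, MgCl2, NaCl and EDTA; signal: fluorescein-to-Cy5 FRET, 480 nm excitation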
# CYP2C19 inh – blockers of cytochrome P450 2C19 activity – biochemical, luminescence, ADME assay, primary screen. CYP2C19 Supersomes, luciferin-H EGE luminescence, 30 min. inhibition, % at 5 µM. 21% of 96,000 active. AID 778, 2007. P33261;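 active = CYP2C19 inhibition above a set limit at 5 µM in the primary screen, cut at about 50% in these data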;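 also: plate controls were negative control wells for no effect and 2.5 mM tranylcypromine positive control for full effect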
# Cav32 inh – Cav3.2 calcium influx blockers – cell-based, Fluo-4 calcium fluorescence, FDSS, MLSMR library, primary screen; B-score at 10 µM; AID 449739, 2010; Voltage-dependent T-type calcium channel subunit alpha-1H (Homo sapiens), O95180; Cav3.2-expressing cells; hits give low values; 4% of 100,000 active;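 active = single-dose well whose peak fluorescence ratio is a statistical outlier from its plate by either plate-standardised score or position-corrected B-score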
# CYP2C9 inh – blockers of cytochrome P450 2C9 activity – biochemical, luminescence, ADME assay, primary screen. P11712. CYP2C9 Supersomes, luciferin-H conversion. inhibition, % at 5 µM. 20% of 96,000 active. AID 777, 2007;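 active = blocking of liver enzyme CYP2C9 beyond about 50% at 5 µM, limit read from the data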
# Active calls of the source: *; . = not tested or not shown. Hits are enriched below; roughly 27% of the tested compounds scored in any of these assays.
SMILES,CYP2C19 activ,CYP2C9 act,Rev-RRE block,CYP2C19 inh,Cav32 inh,CYP2C9 inh
O=C(CCCN1C(=O)c2ccccc2C1=O)N1CCC(c2ccccc2)C1 (stereo unspecified),0.2,0.3,3,79*,-0.28,67*
COCCSc1nc2sc3c(c2c(=O)n1-c1ccccc1)CCN(C)C3,0,0.7,26,98*,1.5,33
CCCn1c(SCC(=O)Nc2cccc(C(=O)OC)c2)nnc1-c1cccnc1,0.6,0.5,4,43,2,51*
COc1cc(C(=O)Nc2ccncc2)cc(OC)c1OC,0,0.1,-3,98*,0.13,86*
COc1cccc(Nc2ncccc2C(=O)NCc2ccccc2)c1,0.8,1.2,52*,22,-1.5,-16
Cn1c2ccccc2c2c(C(=O)N3CCN(c4ccccc4)CC3)cn(C3CCCC3)c(=O)c21,0.6,0.5,9,40,-3.4,52*
Cc1cc(C(=O)CSc2nnc(N)s2)c(C)n1CCc1ccc(F)cc1,0,0.1,4,96*,-0.89,88*
CN(C)CCC(O)(c1ccccc1)c1ccccc1,1,1,5,-2,0.53,-1
O=C(CC(NS(=O)(=O)c1ccc(Cl)cc1)c1ccco1)NCc1cccnc1 (stereo unspecified),0.1,0.3,5,88*,-0.63,70*
Cc1ccc(S(=O)(=O)NCC(=O)NCc2ccncc2)cc1,.,.,8,.,0.42,.
CC1CCC(C(C)C)C(OC(=O)CSc2n[nH]c(=O)[nH]c2=O)C1 (stereo unspecified),1.1,1,.,-12,-1.3,-2
O=C(NCc1ccncc1)/C(=N/O)c1ccccc1,0.7,0.6,2,33,-0.37,45
Cc1cccc(OCC(O)Cn2c(NCc3cccnc3)nc3c2c(=O)[nH]c(=O)n3C)c1 (stereo unspecified),1,0.7,4,4,0.97,25
COc1ccccc1CC(=O)Nc1ccccc1O,0.4,3.5*,3,62*,0.016,-245
Cc1nn(-c2ccccc2)c(Cl)c1C(=O)OC(C)C(=O)Nc1ccc2c(c1)OCO2 (stereo unspecified),0.1,0.2,4,85*,-2.3,79*
CCOc1ccc(-c2nnc(-c3ccccc3)o2)cc1,.,.,5,.,-2.9*,.
O=C(Nc1ccc(Br)cc1)c1ccco1,1.1,0.8,2,-5,.,21
Cn1c(=O)c(-c2ccccc2)nn2c3ccccc3nc12,0.4,0.3,2,62*,1.5,74*
CC1CN(Cc2ccccc2Cl)CC(C)O1 (stereo unspecified),0.8,1,4,19,-1.6,-4
COc1cc(C(=O)N2CCC(NC(=O)C(Cc3ccc(C(C)C)cc3)NC(C)=O)CC2)cc(OC)c1OC (stereo unspecified),0.9,1,6,13,-0.17,3
O=C(/C=C/c1cccs1)N1CCC2(CC1)Oc1ccc(Cl)cc1C(=O)C21CC(c2ccccc2)=NO1 (stereo unspecified),.,.,.,.,-1.6,.
CN(C)c1nc(N)nc(CSc2n[nH]c(-c3ccccc3)n2)n1,0.6,0.6,3,39,0.2,44
COc1cc(N2C(=O)CSC23C(=O)Nc2ccccc23)cc(OC)c1OC (stereo unspecified),0.8,0.8,3,21,1.2,19
COc1ccc(N2C(=O)CCC(C(=O)NCc3ccccn3)C2c2ccc(F)cc2)cc1 (stereo unspecified),1,1,1,-2,0.93,-4
Nc1sccc1C(=O)c1ccccc1,1.1,0.9,13,-11,0.27,10
SMILES,CYP2C19 activ,CYP2C9 act,Rev-RRE block,CYP2C19 inh,Cav32 inh,CYP2C9 inh
COc1ccc(OC2C(=O)N(c3ccc(F)cc3)C2c2ccc(OC)c(OC)c2)cc1 (stereo unspecified),1,0.9,12,3,-3,7
COc1ccc(N=C2SC(C(=O)O)CC(=O)N2Cc2ccc(OC)c(OC)c2)cc1 (stereo unspecified),0.8,0.7,5,16,.,33
COc1ccc(-c2nnc(SCc3nnc(-c4ccc(Cl)cc4)o3)n2-c2ccccc2)cc1,0.6,0.5,-1,36,-8.4*,54*
O=C(CSc1nccn1-c1ccccc1)N1CCc2ccccc21,0,0.9,4,96*,-1.2,15
CCN1C(=O)N(S(=O)(=O)c2ccc(C)cc2)[C@@H](c2ccccc2)C(C(=O)OC)=C1C,.,.,.,.,-0.75,.
O=C(CCC(=O)N(CC(=O)NC1CCCC1)C1CCCC1)Nc1ccccn1,0.8,0.9,-2,24,0.89,13
Cc1ccc(NC(=O)CN(C)S(=O)(=O)c2cccc3nsnc23)cc1Cl,0.6,0.2,15,40,-7.2*,84*
Cc1cc(NC(=O)CSc2nc3c(sc4ccccc43)c(=O)n2CCc2ccccc2)n[nH]1,0.1,0.6,-4,94*,-0.087,36
COc1ccc(C2C(C#N)=C(C)NC3=C2C(=O)CC(C)(C)C3)cc1 (stereo unspecified),0.6,0.3,8,36,2.4,66*
O=C(O)C1CC(=O)N(Cc2ccccc2)C1 (stereo unspecified),1,1.4,-1,-2,0.24,-40
Brc1ccc(-c2nc3ncccn3c2NC2CCCCC2)o1,0.5,0.4,16,48,-1.5,56*
CCc1ccc(NC2=NCC(=O)N2c2ccc3c(c2)OCCO3)cc1,.,.,1,.,0.23,.
CN(C(=O)c1ccncc1)c1nnc(-c2cnccn2)s1,0.1,0,-2,89*,0.19,97*
C[C@@H](C(=O)NCc1ccccn1)[C@@H]1C[C@@]1(C)[C@@H](NC(=O)OCc1ccccc1)c1ccccc1,.,.,.,.,-1.3,.
O=C(Nc1ccc(OC(F)F)cc1)Nc1cccc(C(F)(F)F)c1,0.7,0.8,5,29,-0.65,25
O=C(Nc1ccc2c(c1)OCCO2)C1CCN(S(=O)(=O)Cc2ccccc2)CC1,0.8,0.8,8,21,0.65,16
Cc1c(NC(=O)CSc2nccn2C)c(=O)n(-c2ccccc2)n1C,1.1,1.1,7,-6,0.79,-9
CCC1=Nc2cc(C(=O)NCCCOC)ccc2Sc2ccccc21,0.5,0.6,0,54*,-0.33,40
CC(=O)c1ccc(Oc2ncnc3sccc23)c(CN2CCOCC2)c1,.,.,.,.,1.6,.
COc1ccc(NC(=O)CN(Cc2ccccc2)S(C)(=O)=O)cc1,0.2,0.5,1,79*,0.35,45
CCOc1ccc(NC(=O)CSc2nnnn2CC(=O)O)cc1,.,.,5,.,-0.6,.
O=C1Nc2ccc(S(=O)(=O)N3CCCC3)c3ccc(S(=O)(=O)N4CCCC4)c1c23,1.1,1.1,12,-7,2.7,-6
COc1ccccc1N(C)S(=O)(=O)c1ccc(C(=O)OCC(=O)NCc2ccco2)cc1,0.7,0.1,11,35,-1.2,88*
O=C(NCCc1ccc(Cl)cc1)C1CCN(S(=O)(=O)c2cccc3nonc23)CC1,0.7,2.5*,9,26,.,-151
COc1cc(-c2c(C#N)c(N)nc(SCc3ccncc3)c2C#N)cc(OC)c1OC,0,0,5,100*,-0.0026,100*
CCn1c(COc2ccccc2C)nc2ccccc21,.,.,12,.,-3,.
